Source: ChEMBL document CHEMBL1649560, “Beta-lactamase-mediated beta-lactam resistance in Campylobacter species: prevalence of Cj0299 (bla OXA-61) and evidence for a novel beta-Lactamase in C. jejuni” (2009)
In brackets after ≈: the same amount, converted by molar mass.

What was measured:
Format in all cases: functional
Campylobacter jejuni [1] = test: Antibacterial activity against Campylobacter jejuni by NCCLS agar doubling dilution method
Outline: (§1)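 MICs by agar doubling dilution following the NCCLS (CLSI) Campylobacter Working Group procedure, applied to ampicillin- and amoxicillin-resistant isolates from UK chicken flocks (2000–2006). C. jejuni NCTC 11168 and C. coli NCTC 11366 served as control strains. Resistance was called at an ampicillin cutoff of 8 μg/ml. Other agents were judged against Enterobacteriaceae guidelines (BSAC, CLSI).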

Campylobacter coli [2] = test: Antibacterial activity against Campylobacter coli by NCCLS agar doubling dilution method; outline: as §1
Campylobacter jejuni [3] = test: Antibacterial activity against bla gene-positive and nitrocefin reaction-negative beta-lactamase harboring Campylobacter jejuni NCTC 11168 by NCCLS agar doubling dilution method
Outline: (§2)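 MICs of β-lactams by agar doubling dilution following the NCCLS (CLSI) Campylobacter Working Group procedure, with C. jejuni NCTC 11168 and C. coli NCTC 11366 as controls. Isolates were from UK poultry flocks. β-Lactamase status was set by Cj0299 PCR (281-bp amplimer) and by a nitrocefin colour change of sonicated lysate within 5 min, or within 30 min on repeat.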

Campylobacter jejuni [4] = test: Antibacterial activity against Campylobacter jejuni isolate P270 harboring blaOXA-61::cat gene by NCCLS agar doubling dilution method
Campylobacter jejuni [5] = test: Antibacterial activity against bla gene-negative and nitrocefin reaction-negative beta-lactamase harboring Campylobacter jejuni isolate P835 by NCCLS agar doubling dilution method; outline: as §2
Campylobacter jejuni [6] = test: Antibacterial activity against bla gene-negative and nitrocefin reaction-negative beta-lactamase harboring Campylobacter jejuni isolate P850 by NCCLS agar doubling dilution method; outline: as §2
Campylobacter jejuni [7] = test: Antibacterial activity against bla gene-negative and nitrocefin reaction-negative beta-lactamase harboring Campylobacter jejuni isolate P1962 by NCCLS agar doubling dilution method; outline: as §2
Campylobacter jejuni [8] = test: Antibacterial activity against bla gene-positive and nitrocefin reaction-positive beta-lactamase harboring Campylobacter jejuni isolate P285 by NCCLS agar doubling dilution method
Outline: (§3)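 MICs by agar doubling dilution per the NCCLS (now CLSI) Campylobacter Working Group method. Isolates came from UK chicken flocks (feces, ceca or farm environment), 2000–2006. C. jejuni NCTC 11168 and C. coli NCTC 11366 served as control strains. The ampicillin resistance cutoff was 8 μg/ml; BSAC/CLSI Enterobacteriaceae guidelines were used for other agents.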

Campylobacter jejuni [9] = test: Antibacterial activity against bla gene-positive and nitrocefin reaction-positive beta-lactamase harboring Campylobacter jejuni isolate P286 by NCCLS agar doubling dilution method; outline: as §3
Campylobacter jejuni [10] = test: Antibacterial activity against bla gene-positive and nitrocefin reaction-positive beta-lactamase harboring Campylobacter jejuni isolate P305 by NCCLS agar doubling dilution method; outline: as §3
Campylobacter jejuni [11] = test: Antibacterial activity against bla gene-positive and nitrocefin reaction-positive beta-lactamase harboring Campylobacter jejuni isolate P316 by NCCLS agar doubling dilution method; outline: as §3
Campylobacter jejuni [12] = test: Antibacterial activity against bla gene-positive and nitrocefin reaction-positive beta-lactamase harboring Campylobacter jejuni isolate P338 by NCCLS agar doubling dilution method; outline: as §3
Campylobacter jejuni [13] = test: Antibacterial activity against Campylobacter jejuni isolate P338 harboring blaOXA-61::cat gene by NCCLS agar doubling dilution method
Outline: (§4)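 Agar doubling dilution MICs (NCCLS/CLSI Campylobacter Working Group method) against Cj0299-inactivated mutants. Mutants were made by transforming the C. jejuni isolate with pCI and selecting on Mueller-Hinton agar with 10 μg/ml chloramphenicol for 3–5 days. Chromosomal insertion was confirmed by PCR with Cj0299 and cat primers.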

Campylobacter jejuni [14] = test: Antibacterial activity against bla gene-positive and nitrocefin reaction-positive beta-lactamase harboring Campylobacter jejuni isolate P790 by NCCLS agar doubling dilution method; outline: as §3
Campylobacter jejuni [15] = test: Antibacterial activity against bla gene-positive and nitrocefin reaction-positive beta-lactamase harboring Campylobacter jejuni isolate P1093 by NCCLS agar doubling dilution method; outline: as §2
Campylobacter jejuni [16] = test: Antibacterial activity against Campylobacter jejuni isolate P1093 harboring blaOXA-61::cat gene by NCCLS agar doubling dilution method; outline: as §4
Campylobacter jejuni [17] = test: Antibacterial activity against bla gene-positive and nitrocefin reaction-positive beta-lactamase harboring Campylobacter jejuni isolate P1618 by NCCLS agar doubling dilution method; outline: as §2
Campylobacter jejuni [18] = test: Antibacterial activity against bla gene-positive and nitrocefin reaction-positive beta-lactamase harboring Campylobacter jejuni isolate P1650 by NCCLS agar doubling dilution method; outline: as §2
Campylobacter jejuni [19] = test: Antibacterial activity against bla gene-positive and nitrocefin reaction-positive beta-lactamase harboring Campylobacter jejuni isolate P1730 by NCCLS agar doubling dilution method; outline: as §3
Campylobacter jejuni [20] = test: Antibacterial activity against bla gene-positive and nitrocefin reaction-negative beta-lactamase harboring Campylobacter jejuni isolate P1698 by NCCLS agar doubling dilution method; outline: as §2
Campylobacter jejuni [21] = test: Antibacterial activity against bla gene-positive and nitrocefin reaction-negative beta-lactamase harboring Campylobacter jejuni isolate P1699 by NCCLS agar doubling dilution method; outline: as §2
Campylobacter jejuni [22] = test: Antibacterial activity against bla gene-negative and nitrocefin reaction-positive beta-lactamase harboring Campylobacter jejuni isolate P843 by NCCLS agar doubling dilution method; outline: as §2
Campylobacter jejuni [23] = test: Antibacterial activity against bla gene-negative and nitrocefin reaction-positive beta-lactamase harboring Campylobacter jejuni isolate P854 by NCCLS agar doubling dilution method; outline: as §2
Campylobacter coli [24] = test: Antibacterial activity against bla gene-positive and nitrocefin reaction-positive beta-lactamase harboring Campylobacter coli isolate P321 by NCCLS agar doubling dilution method; outline: as §2
Campylobacter coli [25] = test: Antibacterial activity against bla-positive and beta-lactamase-weakly positive Campylobacter coli isolate P1627 by NCCLS agar doubling dilution method; outline: as §3
Campylobacter coli [26] = test: Antibacterial activity against bla gene-positive and nitrocefin reaction-positive beta-lactamase harboring Campylobacter coli isolate P1826 by NCCLS agar doubling dilution method; outline: as §2

Row | SMILES | MIC50 (Campylobacter jejuni [1]) | MIC90 (Campylobacter jejuni [1]) | MIC50 (Campylobacter coli [2]) | MIC90 (Campylobacter coli [2]) | MIC (Campylobacter jejuni [3]) | MIC (Campylobacter jejuni [4]) | MIC (Campylobacter jejuni [5]) | MIC (Campylobacter jejuni [6]) | MIC (Campylobacter jejuni [7]) | MIC (Campylobacter jejuni [8]) | MIC (Campylobacter jejuni [9]) | MIC (Campylobacter jejuni [10]) | MIC (Campylobacter jejuni [11]) | MIC (Campylobacter jejuni [12]) | MIC (Campylobacter jejuni [13]) | MIC (Campylobacter jejuni [14]) | MIC (Campylobacter jejuni [15]) | MIC (Campylobacter jejuni [16]) | MIC (Campylobacter jejuni [17]) | MIC (Campylobacter jejuni [18]) | other results
1 | CO[C@@]1(NC(=O)Cc2cccs2)C(=O)N2C(C(=O)O)=C(COC(N)=O)CS[C@@H]21 [CEFOXITIN] | 128 µg/mL (≈ 299 µM) | 256 µg/mL (≈ 599 µM) | 128 µg/mL (≈ 299 µM) | > 256 µg/mL | 32 µg/mL (≈ 74.9 µM) | 32 µg/mL (≈ 74.9 µM) | 256 µg/mL (≈ 599 µM) | 256 µg/mL (≈ 599 µM) | 256 µg/mL (≈ 599 µM) | 256 µg/mL (≈ 599 µM) | 256 µg/mL (≈ 599 µM) | 128 µg/mL (≈ 299 µM) | 128 µg/mL (≈ 299 µM) | 512 µg/mL (≈ 1200 µM) | 512 µg/mL (≈ 1200 µM) | 64 µg/mL (≈ 150 µM) | 128 µg/mL (≈ 299 µM) | 128 µg/mL (≈ 299 µM) | 256 µg/mL (≈ 599 µM) | 128 µg/mL (≈ 299 µM) | MIC (Campylobacter jejuni [19]): 256 µg/mL (≈ 599 µM); MIC (Campylobacter jejuni [20]): 128 µg/mL (≈ 299 µM); MIC (Campylobacter jejuni [21]): 128 µg/mL (≈ 299 µM); MIC (Campylobacter jejuni [22]): 256 µg/mL (≈ 599 µM); MIC (Campylobacter jejuni [23]): 128 µg/mL (≈ 299 µM); MIC (Campylobacter coli [24]): 64 µg/mL (≈ 150 µM); MIC (Campylobacter coli [25]): 64 µg/mL (≈ 150 µM); MIC (Campylobacter coli [26]): 128 µg/mL (≈ 299 µM)
2 | C[C@@H](O)[C@H]1C(=O)N2C(C(=O)O)=C(S[C@@H]3CN[C@H](C(=O)N(C)C)C3)[C@H](C)[C@H]12 [MEROPENEM] | 0.015 µg/mL (≈ 0.0391 µM) | 0.12 µg/mL (≈ 0.313 µM) | 0.12 µg/mL (≈ 0.313 µM) | 0.12 µg/mL (≈ 0.313 µM) | 0.08 µg/mL (≈ 0.209 µM) | 0.008 µg/mL (≈ 0.0209 µM) | < 0.015 µg/mL | 0.03 µg/mL (≈ 0.0782 µM) | 0.015 µg/mL (≈ 0.0391 µM) | 0.015 µg/mL (≈ 0.0391 µM) | 0.25 µg/mL (≈ 0.652 µM) | 0.06 µg/mL (≈ 0.156 µM) | 0.12 µg/mL (≈ 0.313 µM) | 0.12 µg/mL (≈ 0.313 µM) | 0.015 µg/mL (≈ 0.0391 µM) | 0.12 µg/mL (≈ 0.313 µM) | 0.5 µg/mL (≈ 1.3 µM) | 0.03 µg/mL (≈ 0.0782 µM) | 0.008 µg/mL (≈ 0.0209 µM) | 0.008 µg/mL (≈ 0.0209 µM) | MIC (Campylobacter jejuni [19]): 0.015 µg/mL (≈ 0.0391 µM); MIC (Campylobacter jejuni [20]): 0.015 µg/mL (≈ 0.0391 µM); MIC (Campylobacter jejuni [21]): 0.015 µg/mL (≈ 0.0391 µM); MIC (Campylobacter jejuni [22]): 0.03 µg/mL (≈ 0.0782 µM); MIC (Campylobacter jejuni [23]): 0.03 µg/mL (≈ 0.0782 µM); MIC (Campylobacter coli [24]): 0.12 µg/mL (≈ 0.313 µM); MIC (Campylobacter coli [25]): 0.03 µg/mL (≈ 0.0782 µM); MIC (Campylobacter coli [26]): 0.06 µg/mL (≈ 0.156 µM)
3 | Cc1onc(-c2ccccc2Cl)c1C(=O)N[C@@H]1C(=O)N2[C@@H]1SC(C)(C)[C@@H]2C(=O)O [CLOXACILLIN] | 256 µg/mL (≈ 587 µM) | > 256 µg/mL | 256 µg/mL (≈ 587 µM) | > 256 µg/mL | 128 µg/mL (≈ 294 µM) | 128 µg/mL (≈ 294 µM) | 256 µg/mL (≈ 587 µM) | 256 µg/mL (≈ 587 µM) | 256 µg/mL (≈ 587 µM) | 256 µg/mL (≈ 587 µM) | 256 µg/mL (≈ 587 µM) | 256 µg/mL (≈ 587 µM) | 256 µg/mL (≈ 587 µM) | 128 µg/mL (≈ 294 µM) | 128 µg/mL (≈ 294 µM) | > 256 µg/mL | 512 µg/mL (≈ 1170 µM) | 256 µg/mL (≈ 587 µM) | 128 µg/mL (≈ 294 µM) | 256 µg/mL (≈ 587 µM) | MIC (Campylobacter coli [2]): 256 µg/mL (≈ 587 µM); MIC (Campylobacter jejuni [19]): 256 µg/mL (≈ 587 µM); MIC (Campylobacter jejuni [20]): 128 µg/mL (≈ 294 µM); MIC (Campylobacter jejuni [21]): 256 µg/mL (≈ 587 µM); MIC (Campylobacter jejuni [22]): > 256 µg/mL; MIC (Campylobacter jejuni [23]): 256 µg/mL (≈ 587 µM); MIC (Campylobacter coli [24]): 256 µg/mL (≈ 587 µM); MIC (Campylobacter coli [25]): 256 µg/mL (≈ 587 µM); MIC (Campylobacter coli [26]): 256 µg/mL (≈ 587 µM)
